How the values were obtained:
[1] = Compound E and XR9576 levels in brain tissue; format: in vivo, mouse; conditions: LC-MS
How it was run: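 Brain hemispheres were homogenised by shaking with a steel ball (5 min, 20 Hz) in 45% methanol/45% acetonitrile/8% water/2% formic acid containing 1 µM internal standard, at 200 mg/ml. Extracts were centrifuged, filtered (0.8 µm) and run on capillary LC-MS (PLRPS column; water/acetonitrile gradient with 0.1% formic acid). Levels were quantified from internal-standard-normalised peak areas against an external curve prepared in control mouse brain extract.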

[2] = test system: mRNA of genes related to APP processing or Aβ clearance; assay: qRT-PCR of APP processing and Aβ clearance genes in brain; format: in vivo, mouse; conditions: 2 h after 80 mg/kg i.v.; cortex; n = 6/group; P = 0.08-0.94
How it was run: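 3-month-old mice received the Pgp inhibitor (80 mg/kg i.v.) or vehicle (5% dextrose) and were killed 2 h later. Cortical total RNA was reverse transcribed and run by SYBR Green qPCR with dissociation-curve checks. Genes were APP, PSEN1/2, nicastrin, APH-1, BACE1, ADAM10/17, Pgp, LRP1, IDE, NEP, MMP2 and MMP9. Levels were derived by ΔΔCt against mouse GAPDH and compared by t tests corrected for multiple comparisons.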

[3] = test system: ISF Aβ40; assay: baseline ISF Aβ40 in hippocampus measured with calibrated Aβ40 MIE; format: in vivo, APP/PS1 mice; conditions: 60 min after XR9576 80 mg/kg; n = 8; mean ± SEM; control mice 99.12 ± 19.28 (n = 15); P = 0.008
[4] = test system: LRP1; assay: LRP1 protein levels in brain tissue; format: in vivo, mouse; conditions: after XR9576 administration; n = 9/group; P = 0.35
[5] = test system: P-glycoprotein (Pgp); conditions: rodents; ref Bankstahl et al., 2008; cited from earlier work
[6] = test system: ISF Aβ; assay: in vivo microdialysis of ISF Aβ during isoflurane anesthesia; design: species or system mouse; conditions: first 3 h of isoflurane anesthesia, n = 4, not significant, P = 0.135

C[C@H](NC(=O)Cc1cc(F)cc(F)c1)C(=O)N[C@H]1N=C(c2ccccc2)c2ccccc2N(C)C1=O [Compound E]
Compound E level in brain tissue ([1]; within 5 min after intraperitoneal injection (30 mg/kg)): 395 nM

COc1cc2c(cc1OC)CN(CCc1ccc(NC(=O)c3cc(OC)c(OC)cc3NC(=O)c3cnc4ccccc4c3)cc1)CC2 [XR9576]
mRNA expression levels in the brain [2]: did not find significant differences | XR9576 level in brain tissue ([1]; 1 h after injection, mouse brain extract, mean ± SEM): 533.0 ± 68.11 µM | absolute baseline concentration of ISF Aβ40 [3]: 283.9 ± 80.38 | LRP1 protein levels in hippocampus [4]: did not change | time of maximum inhibition of Pgp activity after injection [5]: 30 min

FC(F)OC(Cl)C(F)(F)F (stereo not shown) [isoflurane]
decrease of ISF Aβ levels [6]: 14%
